Measured values published in PMC5035150 (Journal of biological inorganic chemistry : JBIC : a …, 2015).
Read-outs that look alike come from different tables or passages of the source.

Columns and labels:
[1] = tested on: KB-3-1 human cervical carcinoma cell line; assay: Cytotoxicity, CellTiter-Glo, monolayer; format: cell-based
Outline: (§1)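 Monolayers in DMEM (4.5 g/L glucose, L-glutamine, penicillin/streptomycin, 10% FBS) at 37 °C, 5% CO2. […] Cells at 1000/well grown 24 h, then given test compound (from DMF, DMSO or 3 mM saline stock) as 1:3 serial dilutions in DMEM, DMF at most 0.25% final. After 72 h, CellTiter-Glo luminescence read, in triplicate.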

[2] = tested on: cisplatin-resistant KB CP.5 cells; assay: Cytotoxicity, CellTiter-Glo, monolayer; format: cell-based, human
Outline: as §1

[3] = tested on: cisplatin-resistant KB CP20 cells; assay: Cytotoxicity, CellTiter-Glo, monolayer; format: cell-based, human; conditions: for IC50: read-out: IC50 KB CP20, 72 h; for resistance of CP20 cells: relative to parent KB-3-1 cells, monolayer (Table 1 data)
Outline: as §1

[4] = tested on: KB-3-1 cells grown in Matrigel; assay: Cytotoxicity in three dimensional Matrigel culture, CellTiter-Glo; format: cell-based, human; conditions: KB-3-1, Matrigel
Outline: (§2)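 Wells coated with 5 mg/mL Matrigel and gelled 30 min at 37 °C. Cells (1000/well) seeded over it in 2.5 mg/mL Matrigel and grown 1 day (single cells) or 4 days (spheroids). Test compound added as 1:3 serial dilutions in DMEM. Viability by CellTiter-Glo with 60 min lysis, run in triplicate.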

[5] = tested on: CP.5 cells grown in Matrigel; assay: as above; format: cell-based, human; conditions: for IC50: CP.5, Matrigel
Outline: as §2

[6] = tested on: phosphorylation of histone H2A.X in KB-3-1 cells; assay: H2AX immunohistochemical staining; format: cell-based, human; conditions: 24 h treatment
Outline: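 KB-3-1 cells (5 × 10^4 per chamber) grown 24 h, then exposed to Pt complexes (5–100 μM) for 24 h. Cells PBS-washed, fixed in 4% paraformaldehyde and blocked 1 h in PBS/5% normal horse serum/0.3% Triton X-100. Stained overnight at 4 °C with Alexa Fluor 647-conjugated anti-phospho-H2A.X (Ser139) rabbit mAb, counterstained with DAPI (2 μg/mL, 1 h), then imaged for γH2A.X foci by confocal microscopy.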

[7] = tested on: cisplatin-resistant cell lines; conditions: cited from earlier work
[8] = pH 7.2
[9] = tested on: CP20 cells relative to KB-3-1 cells; assay: Cellular accumulation by flow cytometry; format: cell-based, human; conditions: 25 μM, 45 min, normalized to KB-3-1
Outline: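 Cells trypsinised (200,000 per tube), washed twice and resuspended in IMDM with 5% FBS containing fluorescent test compound (final 25 μM), then held 45 min at 37 °C. Cells rewashed, resuspended in PBS and kept on ice. FL-1 fluorescence read by flow cytometry (488 nm laser, 10,000 events per sample), normalised to parental KB-3-1 cells.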

Distribution coefficient = conditions: [octanol]:[phosphate-buffered saline, pH 7.2], fluorescence, mean ± SD
[10] = read-out: IC50 2D, KB-3-1, 2D culture (Table 2)
[11] = read-out: IC50 KB 3-1, solvent DMF, 72 h
[12] = read-out: IC50 KB 3-1, solvent Saline, 72 h
[13] = read-out: IC50 2D, CP.5, 2D culture (Table 2)
[14] = read-out: IC50 KB CP.5, solvent DMF, 72 h
[15] = read-out: IC50 KB CP.5, solvent Saline, 72 h
[16] = relative to parent KB-3-1 cells, monolayer (Table 1 data)
[17] = read-out: IC50 3D 1 Day, grown 1 day (single-cell suspension)
[18] = read-out: IC50 3D 4 Day, grown 4 days (spheroids)

Molecule | IC50 [1, 10] [µM] | IC50 [1, 11] [µM] | IC50 [1, 12] [µM] | IC50 [2, 13] [µM] | IC50 [2, 14] [µM] | IC50 [2, 15] [µM] | resistance of CP.5 cells [2, 16] [fold] | IC50 ([3]; solvent DMF) [µM] | IC50 ([3]; solvent Saline) [µM] | resistance of CP20 cells [3] [fold] | IC50 [4, 17] [µM] | IC50 [4, 18] [µM] | IC50 [5, 17] [µM] | IC50 [5, 18] [µM] | reduction in accumulation in cisplatin-resistant cells [7] | other results
N.N.[Cl][Pt][Cl] [Cisplatin, cis-[PtCl2(NH3)2]] | 2.5 ± 0.1 | 1.8 ± 0.1 | 2.5 ± 0.2 | 21 ± 2.8 | 23.9 ± 5.3 | 25.1 ± 3.4 | 10 | 125 ± 31.5 | > 100 | 60 | 4.5 ± 0.7 | 9.4 ± 0.7 | 22.9 ± 4.6 | 32.1 ± 6.9 | 50–75% | resistance of CP.5 cells ([2]; 2D (Table 2 data), relative to KB-3-1): 8.4 fold; resistance of CP.5 spheroids ([5]; 3D 4 day, relative to KB-3-1): 3.4 fold; γH2A.X foci / DNA damage response ([6]; 5 μM): strong DNA damage response
[Pt(O,O′-cdbca)(NH3)2] [[^14C]carboplatin] | – | – | – | – | – | – | – | – | – | – | – | – | – | – | 50–75% | –
CC1=CC(C)=[N+]2C1=Cc1ccc(CCC(=O)NCCNC(=O)C3C[NH][Pt]([Cl])([Cl])[NH]3)n1[B-]2(F)F (stereo not drawn) [BODIPY-prop-Pt, [(2,3-Diamino-N-(2-(3-(5,5-difluoro-7,9-dimethyl-5H-4λ^4,5λ^4-dipyrrolo[1,2-c:2′,1′-f][1,3,2]diazaborinin-3-yl)propanamido)ethyl)propanamide)dichloroplatinum (II)]] | – | 21.5 ± 5.8 | – | – | 44.6 ± 2.7 | – | 2 | 192 ± 50.3 | – | 10 | – | – | – | – | – | γH2A.X foci ([6]; 50 μM): did so at 50 μM; LogD [8]: 0.66 ± 0.011
NCCN.[Cl][Pt][Cl] [[PtCl2(en)]] | 4.1 ± 0.2 | 1 ± 0.6 | 2.7 ± 1.9 | 107 ± 10.9 | 150 ± 11.8 | 94.9 ± 8.3 | 40 | > 500 | > 100 | – | 21.4 ± 1 | 150 | 298 ± 21.8 | > 500 | – | γH2A.X foci / DNA damage response ([6]; 25 μM): strong DNA damage response
CC1=CC(C)=[N+]2C1=Cc1ccc(CCC(=O)NCCNC(=O)OC(C)(C)C)n1[B-]2(F)F [BODIPY-Boc, tert-Butyl (2-(3-(5,5-Difluoro-7,9-dimethyl-5H-4λ^4,5λ^4-dipyrrolo[1,2-c:2′,1′-f][1,3,2]diazaborinin-3-yl)propanamido)ethyl)carbamate] | – | 86.7 ± 0.8 | – | – | 86.9 ± 4.4 | – | – | 53.6 ± 2.9 | – | – | – | – | – | – | – | reduction of accumulation in CP20 cells versus parent KB-3-1 cells [9]: unaffected; LogD (Distribution coefficient): 2.15 ± 0.023
